Laboratory results as given in ChEMBL document CHEMBL5678808, “Human target validation of phosphoinositide 3-kinase (PI3K)β: effects on platelets and insulin sensitivity, using AZD6482 a novel PI3Kβ inhibitor” (J Thromb Haemost, 2012).

How the values were obtained:
Rattus norvegicus [1] = test: (§1) Insulin sensitizing activity in Sprague-Dawley rat hyperinsulinemic-euglycemic glucose clamp model assessed as basal glucose level during infusion of human insulin at 1000 ug/kg/min, iv for 2 mins followed by 50 ug/kg/min, iv for 28 mins by colorimetry (reference value: 8.1 +/- 0.7 mM); type: functional; conditions: time 30 min, 0.5 h
Summary of the method: (§2)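 Anesthetized rats; hyperinsulinemic–euglycemic clamp with human insulin infused. A baseline clamp (Clamp1) was followed by a second clamp (Clamp2) with vehicle or drug i.v. The drug was given as a low dose (1000 μg kg−1 + 50 μg kg min−1) or a high dose (6000 μg kg−1 + 300 μg kg min−1). Steady-state glucose infusion rate for euglycemia was recorded, with plasma glucose, human insulin and total insulin; mean ± SEM, n = 4–5/group.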

[2] = target: Serine/threonine-protein kinase Chk1 (Homo sapiens, UniProt O14757); test: Inhibition of human CHK1
Rattus norvegicus [3] = test: Insulin sensitizing activity in Sprague-Dawley rat hyperinsulinemic-euglycemic glucose clamp model assessed as glucose level during infusion of human insulin at 6000 ug/kg/min, iv for 2 mins followed by 300 ug/kg/min, iv for 28 mins measured during clamp 2 by colorimetry (reference value: 8.1 +/- 0.7 mM); type: functional; conditions: time 30 min, 0.5 h; summary of the method: as §2
[4] = target: Protein kinase C zeta type (Homo sapiens) (UniProt Q05513); test: Inhibition of human PKCz at 10 uM relative to control
Rattus norvegicus [5] = test: as §1, with “assessed as glucose level” for “assessed as basal glucose level”, “28 mins measured during clamp 2 by colorimetry” for “28 mins by colorimetry”; type: functional; conditions: time 30 min, 0.5 h; summary of the method: as §2
Rattus norvegicus [6] = species: Rattus norvegicus; test: Inhibition of rat CK1 at 10 uM relative to control
[7] = Toxicity in Sprague-Dawley rat assessed as change in blood pressure at 1000 ug/kg, iv for 2 mins followed by 50 ug/kg/min, iv for 28 mins; type: organism-based; conditions: in vivo, 1 mg/kg, 0.5 h, time 30 min
Summary of the method: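 Blood pressure was monitored in anesthetized rats during hyperinsulinemic–euglycemic clamps. There was an initial control period, then i.v. drug at 1000 μg kg−1 + 50 μg kg min−1 or 6000 μg kg−1 + 300 μg kg min−1. Heart rate was also recorded.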

[8] = target: Mitogen-activated protein kinase 11 (Homo sapiens) (UniProt Q15759); test: Inhibition of human p38b at 10 uM relative to control
[9] = target: Fibroblast growth factor receptor 1 (Homo sapiens, UniProt P11362); test: Inhibition of human FGFR1
[10] = Toxicity in Sprague-Dawley rat hyperinsulinemic-euglycemic glucose clamp model assessed as change in heart rate at 6000 ug/kg/min, iv for 2 mins followed by 300 ug/kg/min, iv for 28 mins; type: organism-based; conditions: in vivo, 0.5 h, time 30 min
Summary of the method: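 Anesthetized rats underwent two consecutive hyperinsulinemic–euglycemic clamps with human insulin infusion: a baseline Clamp1, then Clamp2 with vehicle or AZD6482 i.v. (n = 4–5/group). Blood pressure and heart rate were followed during control periods and after drug administration. Steady-state glucose infusion rate maintained euglycemia.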

Rattus norvegicus [11] = test: as §1, with “as” for “as basal”, “infusion rate required to maintain euglycemia” for “level”, “measured during clamp 2” for “by colorimetry”, “138” for “8.1”, “4 umol/min/kg)” for “0.7 mM)”; type: functional; conditions: time 30 min, 0.5 h; summary of the method: as §2
Aurora kinase B = Aurora kinase B (Homo sapiens, UniProt Q96GD4); test: Inhibition of human AurKB
Chain of Aurora kinase B (Q96GD4 whole entry): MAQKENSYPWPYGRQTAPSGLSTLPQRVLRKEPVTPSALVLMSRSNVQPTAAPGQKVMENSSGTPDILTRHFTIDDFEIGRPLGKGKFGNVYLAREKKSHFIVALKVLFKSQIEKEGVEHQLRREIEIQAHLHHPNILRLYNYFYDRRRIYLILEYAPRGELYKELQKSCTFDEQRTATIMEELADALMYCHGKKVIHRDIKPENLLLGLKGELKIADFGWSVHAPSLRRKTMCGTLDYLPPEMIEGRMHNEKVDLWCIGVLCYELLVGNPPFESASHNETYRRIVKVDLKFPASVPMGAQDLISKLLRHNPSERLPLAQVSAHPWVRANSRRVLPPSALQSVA

Chain of Protein kinase C zeta type (Homo sapiens) (Q05513 whole entry): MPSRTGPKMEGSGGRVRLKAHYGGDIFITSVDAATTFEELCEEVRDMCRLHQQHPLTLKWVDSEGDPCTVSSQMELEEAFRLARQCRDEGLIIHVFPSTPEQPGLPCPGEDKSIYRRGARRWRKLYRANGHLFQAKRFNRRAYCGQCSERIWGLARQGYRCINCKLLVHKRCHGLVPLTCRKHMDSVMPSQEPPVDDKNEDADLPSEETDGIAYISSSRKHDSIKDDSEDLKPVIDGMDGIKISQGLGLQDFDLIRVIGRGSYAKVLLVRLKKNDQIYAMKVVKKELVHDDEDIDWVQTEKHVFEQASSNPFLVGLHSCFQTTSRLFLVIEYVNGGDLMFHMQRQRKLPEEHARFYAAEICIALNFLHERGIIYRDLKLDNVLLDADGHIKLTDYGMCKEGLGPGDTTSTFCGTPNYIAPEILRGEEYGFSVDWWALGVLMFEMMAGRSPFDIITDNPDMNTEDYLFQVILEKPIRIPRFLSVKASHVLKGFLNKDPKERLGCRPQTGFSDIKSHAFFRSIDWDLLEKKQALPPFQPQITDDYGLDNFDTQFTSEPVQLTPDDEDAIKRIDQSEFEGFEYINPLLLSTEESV
Chain of Fibroblast growth factor receptor 1 (P11362 whole entry): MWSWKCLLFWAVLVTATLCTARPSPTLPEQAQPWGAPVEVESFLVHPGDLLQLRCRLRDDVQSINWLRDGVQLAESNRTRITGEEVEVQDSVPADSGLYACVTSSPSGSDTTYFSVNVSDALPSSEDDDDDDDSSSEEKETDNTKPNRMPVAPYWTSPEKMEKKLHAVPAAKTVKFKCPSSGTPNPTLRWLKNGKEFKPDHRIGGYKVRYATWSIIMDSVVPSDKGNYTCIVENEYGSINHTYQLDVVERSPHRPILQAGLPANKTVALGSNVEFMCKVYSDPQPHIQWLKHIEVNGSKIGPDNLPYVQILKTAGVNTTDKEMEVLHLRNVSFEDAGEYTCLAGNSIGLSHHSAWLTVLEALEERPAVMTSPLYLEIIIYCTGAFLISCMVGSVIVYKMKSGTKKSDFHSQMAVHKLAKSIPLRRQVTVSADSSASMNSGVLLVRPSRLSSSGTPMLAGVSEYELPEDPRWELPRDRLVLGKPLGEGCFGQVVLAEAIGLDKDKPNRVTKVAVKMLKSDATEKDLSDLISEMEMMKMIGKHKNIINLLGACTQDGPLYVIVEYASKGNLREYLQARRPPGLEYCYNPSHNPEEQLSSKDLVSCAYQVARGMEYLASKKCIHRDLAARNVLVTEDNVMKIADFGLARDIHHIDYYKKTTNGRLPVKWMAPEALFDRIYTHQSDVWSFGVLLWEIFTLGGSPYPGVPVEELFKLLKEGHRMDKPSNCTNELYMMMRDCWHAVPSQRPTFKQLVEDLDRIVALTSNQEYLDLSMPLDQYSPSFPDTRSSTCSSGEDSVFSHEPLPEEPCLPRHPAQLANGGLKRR
Chain of Serine/threonine-protein kinase Chk1 (O14757 whole entry, the tested form may be a part): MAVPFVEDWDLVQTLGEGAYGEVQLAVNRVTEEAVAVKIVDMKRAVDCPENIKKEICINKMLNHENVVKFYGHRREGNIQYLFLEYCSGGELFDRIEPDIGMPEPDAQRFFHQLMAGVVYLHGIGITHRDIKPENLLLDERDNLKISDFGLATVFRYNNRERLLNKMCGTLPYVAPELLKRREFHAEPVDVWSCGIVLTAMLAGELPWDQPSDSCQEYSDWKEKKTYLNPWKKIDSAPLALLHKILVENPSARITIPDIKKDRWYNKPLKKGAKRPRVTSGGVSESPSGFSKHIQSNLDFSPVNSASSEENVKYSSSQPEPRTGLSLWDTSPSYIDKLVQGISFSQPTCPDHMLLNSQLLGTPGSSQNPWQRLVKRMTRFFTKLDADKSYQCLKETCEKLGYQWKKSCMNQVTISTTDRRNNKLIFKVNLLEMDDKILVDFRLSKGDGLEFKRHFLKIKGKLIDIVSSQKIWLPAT
Chain of Mitogen-activated protein kinase 11 (Homo sapiens) (Q15759 whole entry): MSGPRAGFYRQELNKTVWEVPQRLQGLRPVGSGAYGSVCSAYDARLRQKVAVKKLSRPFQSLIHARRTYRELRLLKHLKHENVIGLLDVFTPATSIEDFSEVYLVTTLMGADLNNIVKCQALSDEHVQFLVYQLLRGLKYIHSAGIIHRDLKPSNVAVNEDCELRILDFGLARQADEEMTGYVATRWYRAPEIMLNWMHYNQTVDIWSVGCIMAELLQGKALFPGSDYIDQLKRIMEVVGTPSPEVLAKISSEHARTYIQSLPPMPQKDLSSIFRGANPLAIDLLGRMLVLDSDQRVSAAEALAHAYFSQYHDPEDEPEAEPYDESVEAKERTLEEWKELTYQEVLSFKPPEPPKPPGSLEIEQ

- IC50 [2]: > 1 mM
- inhibition [4]: 13%
- inhibition (Rattus norvegicus [6]): 6.6%
- inhibition [8]: 18%
- IC50 [9]: > 699 µM
- IC50 (Aurora kinase B): 28 µM
SMILES: Cc1cc([C@@H](C)Nc2ccccc2C(=O)O)c2nc(N3CCOCC3)cc(=O)n2c1 [AZD-6482]
- Activity (Rattus norvegicus [1]): 7.6 mM
- Activity (Rattus norvegicus [3]): 7.8 mM
- Activity (Rattus norvegicus [5]): 7.2 mM
- Activity [7]: Non-Toxic
- Activity [10]: Non-Toxic
- Activity (Rattus norvegicus [11]): 107 µmol/min/kg
